Consider 35 molecules from ChEMBL document CHEMBL1129253, “Synthesis and pharmacological activity of triazole derivatives inhibiting eosinophilia” (1996).

One assay concerns Rattus norvegicus. Briefly: Inhibitory activity against eosinophilia when administered intraperitoneally in rats. As to conditions: ip, read-out: ID50 (the source's name).
Consider `C/N=C(\S)n1nc(-c2ccc(Cl)cc2)nc1N`, for which the ED50 came out at 0.07 mg/kg.

The subject of another assay is Rattus norvegicus. Briefly: Tested for sephadex-induced lung Eosinophilia inhibition at 30 mg/kg in rat.
Conditions: not given
The class given is functional. The procedure, abridged: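 Male Wistar rats (5/group) received 1 mL Sephadex G-200 (0.5 mg/mL in saline, boiled 5 h) by tail vein on days 0, 3 and 5. Drug or vehicle was given ip 10 min before each injection. On day 7, lungs were lavaged three times with heparinized PBS at 37 °C. Eosinophils and total cells were counted in Hinkelman reagent. % inhibition compares group-mean eosinophil/total ratios with vehicle.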
As for `C/N=C(\S)n1nc(-c2ccc(Cl)cc2)nc1N`, the inhibition in vivo at 30 mg/kg stood at 88%. Still for that read-out and setting: for `C/N=C(\S)c1ccccc1N` the value was 47%; for `CNC(=S)n1nc(SC)nc1N`, 54%. With `C/N=C(\S)n1nc(-c2ccccc2)nc1N`, the inhibition in vivo at 30 mg/kg was found to be 54%. With `C/N=C(\S)c1c[nH]nc1N`, the inhibition in vivo at 30 mg/kg was -22%. As to `CCOC(=O)C(=O)Nc1ccc(-c2nc(N)n(/C(S)=N/C)n2)cc1`, the inhibition in vivo at 30 mg/kg turned out to be 49%. Regarding `S=C(NC1CCCCC1)n1cncn1`, the inhibition in vivo at 30 mg/kg came out at 0%. Regarding `Nc1ncnn1/C(S)=N/CCCCCO`, the inhibition in vivo at 30 mg/kg is -17%.

Consider `C/N=C(\S)c1sccc1N`, for which the inhibition in vivo at 30 mg/kg came out at 4%. Consider `CCOCCC/N=C(\S)n1ncnc1N`, for which the inhibition in vivo at 30 mg/kg is 1%. For the molecule `CCCC/N=C(\S)n1ncnc1N`, the inhibition in vivo at 30 mg/kg was found to be 21%. The same measure, in the same setting: to `C/N=C(\S)c1nccnc1N` belongs 27%; to `C/N=C(\S)c1cccnc1N`, 27%; to `CNC(=S)n1ncnc1NC`, -1%. `C/N=C(\S)n1nccc1N`: the inhibition in vivo at 30 mg/kg is 27%. In the case of `Nc1ncnn1/C(S)=N/Cc1ccccc1`, the inhibition in vivo at 30 mg/kg was 40%.

For the molecule `CSC(=S)n1ncnc1N`, the inhibition in vivo at 30 mg/kg was 36%. On the same count and under the same terms, to `CS(=O)(=O)n1ncnc1N` belongs -40%; to `C/N=C(\S)n1cnc(N)n1`, 25%; to `CNC(=S)n1nc(-c2ccc(OC)cc2)nc1N`, 70%. In the case of `C/N=C(\S)Nc1ccc(-c2nc(N)n(/C(S)=N/C)n2)cc1`, the inhibition in vivo at 30 mg/kg amounted to 31%.

Turning to `C/N=C(\S)n1nnnc1N`, the inhibition in vivo at 30 mg/kg was 53%. Consider `CN(C)C(=S)n1ncnc1N`, for which the inhibition in vivo at 30 mg/kg came out at 34%. Consider `CNC(=O)n1ncnc1N`, for which the inhibition in vivo at 30 mg/kg was 40%. Take `C/N=C(\S)n1ncnc1N`: the inhibition in vivo at 30 mg/kg worked out at 93%. As for `C/N=C(\S)n1nc(-c2ccc(C)cc2)nc1N`, the inhibition in vivo at 30 mg/kg stood at 65%. Same read-out and setting: for `Nc1ncnn1/C(S)=N/C1CCCCC1` the value was 31%; for `C/N=C(\S)c1[nH]cnc1N`, 5%; for `CCC/N=C(\S)n1ncnc1N`, 93%. For `CCCCCC/N=C(\S)n1ncnc1N`, the inhibition in vivo at 30 mg/kg was -1%. In the case of `C/N=C(\S)n1nc(-c2ccc(C#N)cc2)nc1N`, the inhibition in vivo at 30 mg/kg turned out to be 87%.

For `C/N=C(\S)c1ncccc1N`, the inhibition in vivo at 30 mg/kg was found to be 9%. With `Nc1ncnn1/C(S)=N/c1ccccc1`, the inhibition in vivo at 30 mg/kg is -7%. Regarding `C/N=C(\S)n1nc(C)nc1N`, the inhibition in vivo at 30 mg/kg stood at 13%.

Take `C/N=C(\S)n1nc(N)nc1N`: the inhibition in vivo at 30 mg/kg stood at 53%.

In a further assay the test system is Rattus norvegicus. The experiment in a line: Inhibitory activity against eosinophilia when administered orally in rats. The settings on record: po, read-out: ID50 (the source's name).
Turning to `C/N=C(\S)n1nc(-c2ccc(Cl)cc2)nc1N`, the ED50 came to 0.3 mg/kg.
